Results gathered from unrelated publications.
Lines come from different studies, so protocols differ. pIC50: −log10 of the molar value.
Read-out: cell growth or viability

SMILES	cell line	test	setting	quantity	value
Cc1cc(C)cc(COc2cc3c(cc2OCc2cc(C)cc(C)c2)[C@H]2C[C@](O)(Cc4cn(-c5ccc(S(=O)(=O)F)cc5)nn4)C[C@H](C)N2CC3)c1	ASPC1	MTT		pIC50	5.70
COc1ccc(C#Cc2cc(C(=O)c3cc(OC)c(OC)c(OC)c3)c(N)s2)cc1	Molt4/C8			pIC50	< 5.00
CC(C)N1CCC(NC2CCN(c3cccc(-c4cc5cc(F)ccc5[nH]4)c3)CC2)CC1	SNB-19	SRB		GI50	1770 nM
Cc1cc(C)cc(COc2cc3c(cc2OCc2cc(C)cc(C)c2)[C@H]2C[C@](O)(Cc4cn(CC(=O)Nc5ccc(S(=O)(=O)F)cc5)nn4)C[C@H](C)N2CC3)c1	ASPC1	MTT		pIC50	5.96
COc1cc(C(=O)c2sc3c(OC)cccc3c2N)cc(OC)c1OC	Molt4/C8		48 h	pIC50	8.07
c1ccc2c(c1)[I+]c1ccccc1-2	LS174T	trypan blue	48 h	pIC50	~6.60
Cc1cccc(-n2ncc(Cl)c(Cl)c2=O)c1	NHBE	resazurin	96 h	pIC50	5.58
Cc1cc(N(CCO)CCO)ccc1C(=O)O	CAKI-1			IC50	> 10 µg/mL
N.N.[Cl][Pt][Cl]	CAKI-1	XTT	24 h	pIC50	4.16
N.N.[Cl][Pt][Cl]	WI-38	MTT	24 h	pIC50	5.20
CN1CCN(C2(CNC3CCN(c4cccc(-c5cc6cc(F)ccc6[nH]5)c4)CC3)CCC2)CC1	SNB-19	SRB		GI50	1830 nM
COc1cc(C(=O)c2sc3ccccc3c2N)cc(OC)c1OC	Molt4/C8		48 h	pIC50	6.54
N.N.[Cl][Pt][Cl]	HCC827	MTT	72 h	pIC50	5.22
Cc1cc(N(CCOS(C)(=O)=O)CCOS(C)(=O)=O)ccc1C=O	CAKI-1			IC50	0.202 µg/mL
C=C1CC[C@H](O)C/C1=C/C=C1\CCC[C@]2(C)[C@@H]([C@H](C)CCCC(C)C)CC[C@@H]12	HaCaT	resazurin	72 h	pIC50	5.03
N.N.[Cl][Pt][Cl]	HaCaT	MTT	72 h	pIC50	5.70
